Screens deposited in PubChem BioAssay by SRMLSC.
Many of the other results were omitted from the sample, so hits are more common in it than they were.
Fibroblast inh: antiproliferative effect on LL 47 fibroblasts – human, LL 47 cells, CellTiter-Glo luminescence, primary screen | AID 719, 2007 | actives 1.1% (n = 85,000) | viability, % at 10 µM | LL 47 human lung fibroblast viability, ATP luminescence; hits give low values;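 active = viability at or below 50% in the single dose screen; inactive = viability above 50%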;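 note: compound exposure lasted 72 h before the ATP readout; 100% = median luminescence of untreated cell-only wells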
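material = human LL 47 lung fibroblast cells | dosing = compounds added from tenfold dosing solution, 0.1% DMSO final | timing = overnight cell rest, 72 h compound treatment at 37 °C | measured by = CellTiter-Glo luminescence measuring cellular ATP | evaluation = % viability versus median cells-only luminescence | control set = cell-only wells, no compound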
bCat KO growth: primary screen for growth suppressors in beta-catenin knockout HCT116 cells (colon tumor, human); HCT116 beta-catenin knockout viability, CellTiter-Glo, 60 h; hits give low values; viability, % at 10 µM; actives 1.5% (n = 140,000);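 active = viability at or under a set limit, the compound median less 4 SD, cut at about 6% in these data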;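 note: 0% = Hyamine 1622 control at 20 µM and 100% = untreated cell control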
HCT116 PTEN-null: growth suppression of PTEN-null HCT116, primary screen, cell-based, CellTiter-Glo. HCT116 PTEN-null viability, 60 h; hits give low values. viability, % at 10 µM. actives 1.2% (n = 140,000). AID 827, 2007;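 active = viability at or below a set limit, 4 SD under the median of all tested compounds, cut at about 3.7% in these data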;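 note: PTEN knockout HCT116 line with beta catenin targeted HCT116 as companion control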
HUVEC prolif 384: inhibitors of HUVEC proliferation, primary screen, cell-based, 384-well. AID 648, 2007. actives 1.1% (n = 86,000). viability, % at 10 µM (by protocol). CellTiter-Glo luminescence, 72 h; hits give low values;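 active = viability at or below 30%; inactive = viability above 30%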;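 note: 100% = median luminescence of DMSO-only cell control wells on each plate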
H69AR growth 86K: proliferation blockers of H69AR lung cancer cells, primary screen, cell-based, human, 86K library; H69AR lung tumor viability, ATP luminescence, 72 h; hits give low values; viability, % at 10 µM; actives 6% (n = 85,000);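 active = viability at or below 40%; inactive = viability above 40%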;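 note: multidrug resistant small cell line overexpressing MRP-1 efflux transporter; 100% = mean luminescence of untreated control wells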
The depositor's hits bear a star; / = no result shown.

SMILES | Fibroblast inh | bCat KO growth | HCT116 PTEN-null | HUVEC prolif 384 | H69AR growth 86K
Cc1ccc(CNC(=O)CSc2c3c(nc4cc(Cl)ccc24)CCCC3)o1 | 87.3 | 70.5 | 61.8 | 81.7 | 2.7*
Cc1cc(NC2CCCCC2)nc(NCc2ccccc2)n1 | / | 2.6* | 3.2* | / | /
COc1ccc2c(c1)sc1nc(-c3ccccc3)cn12 | 94.0 | 12.3 | 11.9 | 47.0 | 19.5*
O=C(Nc1ccc(-c2noc(-c3cccs3)n2)cc1)c1cccnc1 | 101.1 | 77.6 | 73.1 | 51.5 | 10.3*
Cc1ccc2[nH]c3c(c2c1)CCC3=O | 106.2 | 107.9 | 93.4 | 32.0 | 95.6
CCn1c2ccccc2c2cc(NC(=O)CSc3nnnn3-c3ccccc3)ccc21 | 79.4 | 94.4 | 91.0 | 73.0 | 20.2*
CCOc1cc(/C=C2/C(=O)ON=C2C)ccc1OCc1ccccc1F | 43.0* | 80.5 | 79.8 | 32.6 | 22.9*
C/C(=N/NC(=O)CCCOc1ccc(Cl)cc1Cl)c1ccc(C)o1 | / | 100.3 | 99.0 | / | /
Cc1cn(S(=O)(=O)c2ccc(Br)c3ccccc23)cn1 | / | 94.5 | 107.1 | / | /
Nc1ccc(-c2nc3c(Cl)cc(N)cc3[nH]2)cc1 | 96.1 | 87.8 | 90.1 | 110.4 | 30.8*
CCCc1nc2c(C)cc(C)cc2c(N)c1CC | / | 36.9 | 40.4 | / | /
O=C(CN1C(=O)CSC1=O)c1ccccc1 | 96.3 | 99.7 | 103.8 | 92.4 | 87.1
Cc1ccccc1Cc1c(C)nc2c(C(=O)NCc3ccc4c(c3)OCO4)cnn2c1C | 95.8 | 84.9 | 72.7 | 70.8 | 29.4*
CCOC(=O)C(C)Oc1cccc2c(=O)n(CC(=O)Nc3ccc4c(c3)OCCO4)ccc12 (configuration not stated) | 93.8 | 93.5 | 88.5 | 82.8 | 82.0
CCOC(=O)N1CCC(NC(=O)c2ccc3c(c2)N(Cc2ccccc2)CCS3)CC1 | 87.9 | 55.4 | 68.5 | 83.7 | 45.1
COC(=O)c1ccc2c(c1O)C(=O)c1ccccc1C2=O | / | 4.5* | 2.8* | / | /
COc1ccccc1-c1c(C(F)(F)F)oc2cc(OC(=O)c3cccc([N+](=O)[O-])c3C)ccc2c1=O | / | 97.7 | 104.5 | / | /
COc1ccc(-n2c(=S)[nH]c3cc(C(=O)NCCCN4CCCC4=O)ccc3c2=O)cc1 | 93.3 | 5.2* | 12.8 | 92.1 | 98.2
CCCCCCCCCCCCCCCC[n+]1ccc(C(N)=O)cc1 | / | 1.1* | 1.1* | / | /
Clc1cccc(-c2nnc3sc(-c4ccccc4)nn23)c1 | 103.6 | / | / | 102.1 | 84.5
COc1ccc(C)cc1NS(=O)(=O)c1ccc(Br)s1 | 87.8 | 85.7 | 70.5 | 60.9 | 21.7*
COCCN(CCOC)S(=O)(=O)c1ccc(C(=O)Nc2nnc(C)o2)cc1 | / | 93.3 | 101.6 | / | /
CCCCN(C(=O)c1ccc(Cl)cc1)C1CC2CCC(C1)N2C (configuration not stated) | 89.8 | 93.7 | 91.7 | 87.2 | 35.7*
CN1/C(=C/C(=O)c2cccs2)Sc2ccccc21 | 89.6 | 65.4 | 64.0 | 73.6 | 47.1
COc1ccc(C(CCN(Cc2ccc(OC)c(OC)c2)C(C)=O)c2ccccc2)cc1 (configuration not stated) | / | 76.6 | 75.4 | / | /
SMILES | Fibroblast inh | bCat KO growth | HCT116 PTEN-null | HUVEC prolif 384 | H69AR growth 86K
O=[N+]([O-])c1ccc(/C=N/Nc2nc(-c3ccccc3)c3cc(Br)ccc3n2)o1 | / | 1.7* | 1.4* | / | /
CC1(C)NC(=O)N(CCOCCOc2ccc3ccccc3c2Br)C1=O | 89.5 | 78.1 | 77.3 | 78.1 | 32.5*
COc1ccc(NC(=O)CC(c2ccc(F)cc2)c2ccc(OC(C)C)cc2)cc1 (configuration not stated) | / | 79.1 | 90.9 | / | /
Cc1ccc(-c2nn(-c3ccccc3)cc2/C=N/NC(=O)CSc2nnc(C)n2-c2ccccc2)cc1 | / | 3.6* | 3.4* | / | /
COc1ccccc1-c1nnc(SCC(=O)NC2CCS(=O)(=O)C2)n1CCc1ccccc1 (configuration not stated) | / | 86.5 | 103.8 | / | /
CC(C)(C)c1ccc(OCCNC(=S)NC(=O)c2cccnc2)cc1 | / | 81.9 | 84.3 | / | /
Cc1ccc(-c2csc(NC(=O)c3ccc4c(=O)n5c(nc4c3)CCCCC5)n2)cc1 | / | 38.9 | 32.4 | / | /
